Assay results of several laboratories.
CDK17 with cyclin Y: Cyclin-dependent kinase 17, with cyclin Y (CDK17, Homo sapiens, UniProt Q00537)
CDK17: Cyclin-dependent kinase 17 (CDK17, Homo sapiens, UniProt Q00537)

SMILES	target	assay	conditions	endpoint	result
Cc1ccc(C(=O)NCc2ccsc2)cc1C#Cc1cn(C(C)C)c2ncnc(N)c12	CDK17 with cyclin Y	enzyme activity, inhibitor	1 µM	activity vs control	104%
Cc1ccc(C(=O)Nc2ccc(CN3CCN(C)CC3)c(C(F)(F)F)c2)cc1C#Cc1cnc2cccnn12	CDK17	enzyme activity, inhibitor	23.5 nM	remaining activity	7.6%
Cc1nccc(COC(=O)N2C[C@@H]3[C@@H](CNC(=O)c4ccc5[nH]nnc5c4)[C@@H]3C2)n1	CDK17	cell-free assay, competition with immobilised ligand	1 µM	remaining binding	90%
C[C@@H]1CCN(c2nccc(-c3cnn4ncccc34)n2)C1	CDK17	binding	1 µM	remaining binding	100%
O=C(Nc1cnc(Oc2ccc(F)cc2)nc1)N1CCc2ncccc2[C@@H]1c1ccc(F)cc1	CDK17	cell-free assay, competition with immobilised ligand	1 µM	remaining binding	97%
O=C(Nc1cnn(-c2csc(C(=O)NC3COC3)c2)c1)Nc1ccccc1Cl	CDK17 with cyclin Y	enzyme activity, inhibitor	5 µM	remaining activity	106%
O=C(N[C@H]1CCCCC/C=C\C2C[C@@]2(C(=O)O)NC(=O)[C@@H]2C[C@@H](Oc3ccncc3)CN2C1=O)OC1CCCC1 (stereo partly shown)	CDK17	binding, competition with immobilised ligand	1 µM	remaining binding	89%
Cn1c2c(c3ccc(Cl)c(Cl)c31)C(C#N)C(C)(C)NC2=O (stereo not shown)	CDK17	thermal stability, DSF	10 µM	ΔTm	1.1 °C
CCCOc1ccc([C@H]2[C@H](C(=O)O)[C@@H](c3ccc4c(c3)OCO4)CN2CC(=O)Nc2c(CC)cccc2CC)cc1	CDK17	cell-free assay, competition with immobilised ligand	1 µM	remaining binding	91%
Cn1c2c(Cl)c(Cl)ccc2c2cn[nH]c(=O)c21	CDK17	thermal stability, DSF	10 µM	ΔTm	0.5 °C
Cc1sc(C(=O)NC2COC2)cc1-n1cc(NC(=O)Nc2c(F)cccc2Cl)cn1	CDK17 with cyclin Y	enzyme activity, inhibitor	10 µM	remaining activity	102%
Cn1c2c(Cl)c(Cl)ccc2c2cc(N)[nH]c(=O)c21	CDK17	thermal stability, DSF	10 µM	ΔTm	0.6 °C
COc1cccc2c(NCc3ccccc3)nc(-n3c(N)nc4ccccc43)nc12	CDK17	target engagement in cells, inhibitor, chemoproteomics	20 mM	inhibition	-40.2%
